Calls of active or inactive are those of the source. The calls are words filed in the database; no cut-off is given here.
What was measured:
Rattus norvegicus [1] = species on record: Rattus norvegicus; test: Selectivity ratio of IC50 for rat GABA-A receptor alpha6beta3gamma2 expressed in HEK293 cells to IC50 for rat GABA-A receptor alpha6beta3delta expressed in HEK293 cells; format: cell-based
[2] = target: T1, Gamma-aminobutyric acid receptor subunit alpha-4/beta-3/gamma-2 (Rattus norvegicus) (UniProt P18508+P28471+P63079); test: Modulation of rat eGFP-fused GABA-A receptor alpha4beta3gamma2 expressed in HEK293 cells at <=1 uM in presence of GABA by patch-clamp assay relative to control; format: cell-based
[3] = target: Gamma-aminobutyric acid receptor subunit alpha-4/beta-3 (Rattus norvegicus, UniProt P28471+P63079); test: Modulation of rat […] GABA-A receptor alpha4beta3 expressed in HEK293 cells in presence of GABA by patch-clamp assay; format: cell-based
Summary of the method: (§1)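 Rat GABA-A subunits were transiently co-transfected with eGFP into HEK293 cells on coverslips. Fluorescent cells were recorded by whole-cell patch clamp 48 h later; bath pH 7.4, KCl/KOH pipette pH 7.2. Compound was applied at increasing concentrations up to 10 µM with the receptor-specific GABA EC20. Peak currents were fitted logistically for EC50, Hill and % modulation, as mean ± S.E.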

[4] = target: T2, Gamma-aminobutyric acid receptor subunit alpha-4/beta-3/delta (Rattus norvegicus) (UniProt P18506+P28471+P63079); test: Agonist activity at rat […] GABA-A receptor alpha4beta3delta expressed in HEK293 cells assessed as ratio of I0 to GABA Imax at 10 uM in absence of GABA by patch-clamp assay; format: cell-based
Summary of the method: (§2)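 Whole-cell patch clamp on single fluorescent HEK 293 cells 48 h after transient co-transfection with rat subunit cDNAs plus eGFP. Extracellular solution 135 mM NaCl, 5.3 mM KCl, 2 mM CaCl2, 2 mM MgSO4, 10 mM HEPES pH 7.4, perfused 3 mL/min. Compound at 10 µM without GABA. Current expressed relative to 1 mM GABA at the same receptor (I0/Imax GABA), mean ± S.D. of n experiments.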

[5] = target: T3, Gamma-aminobutyric acid receptor subunit alpha-1/beta-3/delta (Rattus norvegicus) (UniProt P18506+P62813+P63079); test: Agonist activity at rat […] GABA-A receptor alpha1beta3delta expressed in HEK293 cells assessed as ratio of I0 to GABA Imax at 10 uM in absence of GABA by patch-clamp assay; format: cell-based; summary of the method: as §2
[6] = target: Gamma-aminobutyric acid receptor subunit alpha-4/beta-3 (Rattus norvegicus) (UniProt P28471+P63079); test: Modulation of rat […] GABA-A receptor alpha4beta3 expressed in HEK293 cells up to 10 uM in presence of GABA by patch-clamp assay relative to control; format: cell-based; summary of the method: as §1
[7] = target: Gamma-aminobutyric acid receptor subunit alpha-6/beta-3/gamma-2 (Rattus norvegicus, UniProt P18508+P30191+P63079); test: Displacement of [3H]EBOB from rat GABA-A receptor alpha6beta3gamma2 expressed in HEK293 cell membranes after 90 mins by liquid scintillation counting analysis
Summary of the method: (§3)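 Crude membranes from HEK 293 cells transiently Ca-phosphate-transfected with rat subunit cDNAs, harvested at 48 h. Membranes (150-200 µg protein) incubated with 3 nM [3H]EBOB in 50 mM Tris/citrate pH 7.3 plus 0.2 M NaCl. Compound up to 10 µM, final DMSO 0.1%, no GABA, 90 min at 21 °C. Bound radioligand collected by GF/C filtration and counted by scintillation.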

[8] = target: Gamma-aminobutyric acid receptor subunit alpha-1/beta-3/gamma-2 (Rattus norvegicus) (UniProt P18508+P62813+P63079); test: Displacement of [3H]EBOB from rat GABA-A receptor alpha1beta3gamma2 expressed in HEK293 cell membranes at 10 uM after 90 mins by liquid scintillation counting analysis relative to control; summary of the method: as §3
[9] = target: Gamma-aminobutyric acid receptor subunit alpha-6/beta-3 (Rattus norvegicus) (UniProt P30191+P63079); test: Displacement of [3H]EBOB from rat GABA-A receptor alpha6beta3 expressed in HEK293 cell membranes up to 10 uM after 90 mins by liquid scintillation counting analysis relative to control; summary of the method: as §3
[10] = target: T1, Gamma-aminobutyric acid receptor subunit alpha-4/beta-3/gamma-2 (Rattus norvegicus); test: Displacement of [3H]EBOB from rat GABA-A receptor alpha4beta3gamma2 expressed in HEK293 cell membranes up to 10 uM after 90 mins by liquid scintillation counting analysis relative to control; summary of the method: as §3
[11] = target: T3, Gamma-aminobutyric acid receptor subunit alpha-1/beta-3/delta (Rattus norvegicus); test: Displacement of [3H]EBOB from rat GABA-A receptor alpha1beta3delta expressed in HEK293 cell membranes at 10 uM after 90 mins by liquid scintillation counting analysis relative to control; summary of the method: as §3
[12] = target: T2, Gamma-aminobutyric acid receptor subunit alpha-4/beta-3/delta (Rattus norvegicus); test: Displacement of [3H]EBOB from rat GABA-A receptor alpha4beta3delta expressed in HEK293 cell membranes up to 10 uM after 90 mins by liquid scintillation counting analysis relative to control; summary of the method: as §3
[13] = target: Gamma-aminobutyric acid receptor subunit alpha-6/beta-3/delta (Rattus norvegicus) (UniProt P18506+P30191+P63079); test: Displacement of [3H]EBOB from rat GABA-A receptor alpha6beta3delta expressed in HEK293 cell membranes up to 10 uM after 90 mins by liquid scintillation counting analysis relative to control; summary of the method: as §3
[14] = target: Gamma-aminobutyric acid receptor subunit alpha-4/beta-3/delta (Rattus norvegicus, UniProt P18506+P28471+P63079); test: Modulation of rat […] GABA-A receptor alpha4beta3delta expressed in HEK293 cells in presence of GABA by patch-clamp assay; format: cell-based; summary of the method: as §1
[15] = target: Gamma-aminobutyric acid receptor subunit alpha-1/beta-3/delta (Rattus norvegicus, UniProt P18506+P62813+P63079); test: Modulation of rat […] GABA-A receptor alpha1beta3delta expressed in HEK293 cells in presence of GABA by patch-clamp assay; format: cell-based; summary of the method: as §1
Rattus norvegicus [16] = species on record: Rattus norvegicus; test: Selectivity ratio of IC50 for rat GABA-A receptor alpha6beta3 expressed in HEK293 cells to IC50 for rat GABA-A receptor alpha6beta3delta expressed in HEK293 cells; format: cell-based
[17] = target: Gamma-aminobutyric acid receptor subunit alpha-6/beta-3 (Rattus norvegicus, UniProt P30191+P63079); test: Displacement of [3H]EBOB from rat GABA-A receptor alpha6beta3 expressed in HEK293 cell membranes after 90 mins by liquid scintillation counting analysis; summary of the method: as §3
[18] = target: GABA-A receptor alpha6beta3delta (++); test: Modulation of rat eGFP-fused GABA-A receptor alpha6beta3delta expressed in HEK293 cells in presence of GABA by patch-clamp assay
[19] = target: T4, Gamma-aminobutyric acid receptor subunit alpha-6/beta-3/gamma-2 (Rattus norvegicus) (UniProt P18508+P30191+P63079); test: Agonist activity at rat […] GABA-A receptor alpha6beta3gamma2 expressed in HEK293 cells assessed as ratio of I0 to GABA Imax at 10 uM in absence of GABA by patch-clamp assay; format: cell-based; summary of the method: as §2
[20] = target: T4, Gamma-aminobutyric acid receptor subunit alpha-6/beta-3/gamma-2 (Rattus norvegicus); test: Displacement of [3H]EBOB from rat GABA-A receptor alpha6beta3gamma2 expressed in HEK293 cell membranes up to 10 uM after 90 mins by liquid scintillation counting analysis relative to control; summary of the method: as §3

Chain of Gamma-aminobutyric acid receptor subunit alpha-6/beta-3/gamma-2 (P18508 whole entry): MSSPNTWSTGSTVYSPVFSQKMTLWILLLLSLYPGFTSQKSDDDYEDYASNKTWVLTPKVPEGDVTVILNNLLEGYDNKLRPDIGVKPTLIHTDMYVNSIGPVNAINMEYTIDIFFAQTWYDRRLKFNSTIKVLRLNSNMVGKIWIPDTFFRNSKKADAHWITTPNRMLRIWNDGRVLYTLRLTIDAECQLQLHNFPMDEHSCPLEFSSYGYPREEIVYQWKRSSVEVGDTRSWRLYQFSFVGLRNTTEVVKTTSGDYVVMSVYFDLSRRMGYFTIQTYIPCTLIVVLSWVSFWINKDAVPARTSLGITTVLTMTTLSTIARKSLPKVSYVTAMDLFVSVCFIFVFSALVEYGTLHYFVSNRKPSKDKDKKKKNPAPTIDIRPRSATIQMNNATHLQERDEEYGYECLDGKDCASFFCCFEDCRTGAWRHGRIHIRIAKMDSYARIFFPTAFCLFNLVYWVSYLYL
Chain of Gamma-aminobutyric acid receptor subunit alpha-6/beta-3/gamma-2 (P30191 whole entry): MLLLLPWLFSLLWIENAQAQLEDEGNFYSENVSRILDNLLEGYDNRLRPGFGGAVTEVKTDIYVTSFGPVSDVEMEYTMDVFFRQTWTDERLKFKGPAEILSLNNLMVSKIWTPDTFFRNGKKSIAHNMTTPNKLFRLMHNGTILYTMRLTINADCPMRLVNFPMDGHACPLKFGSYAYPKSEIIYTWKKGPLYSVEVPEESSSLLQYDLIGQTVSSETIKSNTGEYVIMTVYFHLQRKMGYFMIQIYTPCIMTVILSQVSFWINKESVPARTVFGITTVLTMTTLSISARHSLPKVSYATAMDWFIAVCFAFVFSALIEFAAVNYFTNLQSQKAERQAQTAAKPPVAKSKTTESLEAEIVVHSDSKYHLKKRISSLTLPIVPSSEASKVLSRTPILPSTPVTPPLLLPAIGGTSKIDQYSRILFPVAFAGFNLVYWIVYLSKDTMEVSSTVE
Chain of Gamma-aminobutyric acid receptor subunit alpha-6/beta-3/gamma-2 (P63079 whole entry): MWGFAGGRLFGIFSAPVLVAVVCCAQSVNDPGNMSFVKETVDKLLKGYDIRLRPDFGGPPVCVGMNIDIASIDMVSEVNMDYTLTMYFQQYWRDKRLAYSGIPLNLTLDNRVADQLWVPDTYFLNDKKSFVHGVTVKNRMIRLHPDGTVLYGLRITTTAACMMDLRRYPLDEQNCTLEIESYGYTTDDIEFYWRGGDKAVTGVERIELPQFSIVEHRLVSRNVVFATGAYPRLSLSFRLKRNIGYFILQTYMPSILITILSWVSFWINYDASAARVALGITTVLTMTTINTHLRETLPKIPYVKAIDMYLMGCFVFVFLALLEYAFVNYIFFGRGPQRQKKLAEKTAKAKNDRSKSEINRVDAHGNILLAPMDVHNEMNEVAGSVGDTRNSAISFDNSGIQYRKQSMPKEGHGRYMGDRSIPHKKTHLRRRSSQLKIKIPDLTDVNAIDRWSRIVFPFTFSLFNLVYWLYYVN
Chain of Gamma-aminobutyric acid receptor subunit alpha-4/beta-3 (P28471 whole entry): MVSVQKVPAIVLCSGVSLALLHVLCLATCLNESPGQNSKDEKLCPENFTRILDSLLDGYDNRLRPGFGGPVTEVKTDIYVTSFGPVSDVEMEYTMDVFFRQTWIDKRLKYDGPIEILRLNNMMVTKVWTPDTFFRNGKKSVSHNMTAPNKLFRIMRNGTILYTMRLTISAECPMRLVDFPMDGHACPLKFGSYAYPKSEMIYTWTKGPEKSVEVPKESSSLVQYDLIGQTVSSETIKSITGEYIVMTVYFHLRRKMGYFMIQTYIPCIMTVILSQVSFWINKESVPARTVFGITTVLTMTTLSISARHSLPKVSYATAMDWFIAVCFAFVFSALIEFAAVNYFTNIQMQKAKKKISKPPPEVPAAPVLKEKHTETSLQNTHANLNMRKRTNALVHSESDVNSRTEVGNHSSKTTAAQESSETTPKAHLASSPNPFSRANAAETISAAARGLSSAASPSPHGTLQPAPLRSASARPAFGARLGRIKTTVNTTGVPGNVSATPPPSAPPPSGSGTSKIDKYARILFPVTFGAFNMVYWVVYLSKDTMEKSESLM
Chain of Gamma-aminobutyric acid receptor subunit alpha-4/beta-3 (P63079 whole entry): as the sequence (P63079 whole entry) above
Chain of Gamma-aminobutyric acid receptor subunit alpha-1/beta-3/delta (P18506 whole entry): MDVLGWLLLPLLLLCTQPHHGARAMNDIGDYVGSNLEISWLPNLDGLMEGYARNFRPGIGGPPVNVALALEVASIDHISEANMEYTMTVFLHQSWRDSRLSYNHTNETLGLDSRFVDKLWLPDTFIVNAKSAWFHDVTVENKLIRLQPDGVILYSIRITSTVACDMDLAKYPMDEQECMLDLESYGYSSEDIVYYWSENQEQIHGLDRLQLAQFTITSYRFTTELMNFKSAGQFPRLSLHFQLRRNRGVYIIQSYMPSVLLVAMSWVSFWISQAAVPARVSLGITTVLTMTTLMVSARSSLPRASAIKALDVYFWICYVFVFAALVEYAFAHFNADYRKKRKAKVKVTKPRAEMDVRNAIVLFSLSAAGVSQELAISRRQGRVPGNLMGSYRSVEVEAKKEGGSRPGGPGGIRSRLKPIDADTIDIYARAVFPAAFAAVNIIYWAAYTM
Chain of Gamma-aminobutyric acid receptor subunit alpha-1/beta-3/delta (P62813 whole entry): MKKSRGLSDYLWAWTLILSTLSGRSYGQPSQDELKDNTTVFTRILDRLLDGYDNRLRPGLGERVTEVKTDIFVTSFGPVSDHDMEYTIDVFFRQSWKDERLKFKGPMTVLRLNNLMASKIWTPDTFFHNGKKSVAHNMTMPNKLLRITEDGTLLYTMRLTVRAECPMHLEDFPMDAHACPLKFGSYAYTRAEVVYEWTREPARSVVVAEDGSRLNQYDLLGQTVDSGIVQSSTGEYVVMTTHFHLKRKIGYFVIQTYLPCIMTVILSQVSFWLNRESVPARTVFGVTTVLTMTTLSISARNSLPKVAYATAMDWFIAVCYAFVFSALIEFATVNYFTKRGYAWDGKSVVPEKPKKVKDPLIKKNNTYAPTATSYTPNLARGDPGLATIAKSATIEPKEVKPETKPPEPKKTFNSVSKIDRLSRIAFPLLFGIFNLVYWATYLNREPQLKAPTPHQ
Chain of Gamma-aminobutyric acid receptor subunit alpha-1/beta-3/delta (P63079 whole entry): as the sequence (P63079 whole entry) above
Chain of Gamma-aminobutyric acid receptor subunit alpha-4/beta-3/delta (P18506 whole entry): as the sequence (P18506 whole entry) above
Chain of Gamma-aminobutyric acid receptor subunit alpha-4/beta-3/delta (P28471 whole entry): as the sequence (P28471 whole entry) above
Chain of Gamma-aminobutyric acid receptor subunit alpha-4/beta-3/delta (P63079 whole entry): as the sequence (P63079 whole entry) above
Chain of Gamma-aminobutyric acid receptor subunit alpha-6/beta-3 (P30191 whole entry, the tested form may be a part): as the sequence (P30191 whole entry) above
Chain of Gamma-aminobutyric acid receptor subunit alpha-6/beta-3 (P63079 whole entry, the tested form may be a part): as the sequence (P63079 whole entry) above

`O=C(Nc1c(-c2cccs2)nc2c(Br)cc(Br)cn12)c1ccc(Cl)cc1` was tested, and the Ratio IC50 (Rattus norvegicus [1]) was 3, the Activity [2] was “inactive” and the EC50 [3] was 60 nM. For the same compound, the Ratio [4] was 1.61, the Ratio [5] was 0.323 and the Activity [6] was 168%. The IC50 [7] was 930 nM, the Imax [8] was 13% and the Imax [9] was 90%. It also gave an Imax [10] of 67%, an Imax [11] of 18% and an Imax [12] of 61%. It also gave an Imax [13] of 84%, an EC50 [14] of 150 nM and an EC50 [15] of 100 nM. For the same compound, the Ratio IC50 (Rattus norvegicus [16]) was 2.5, the IC50 [17] was 790 nM and the EC50 [18] was 130 nM. The Ratio [19] was 1.12 and the Imax [20] was 94%.

From ChEMBL document CHEMBL4190374, “Structure-Function Evaluation of Imidazopyridine Derivatives Selective for δ-Subunit-Containing γ-Aminobutyric Acid Type A (GABAA) Receptors” (J Med Chem, 2018)
